In ChEMBL document CHEMBL1131075, “New aza-dipeptide analogues as potent and orally absorbed HIV-1 protease inhibitors: candidates for clinical development” (J Med Chem, 1998):

Experiments:
[1] = target: Human immunodeficiency virus type 1 protease (Human immunodeficiency virus 1) (UniProt Q72874); experiment: Concentration required to inhibit 50% of RT production in HIV-1/MN-infected MT-2 cells.; type: functional, cell-based; conditions: MT2
Outline: (§1)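 HIV-1/MN virus stocks taken from culture supernatant of chronically infected H9/HIV-1/MN cells and used to infect MT-2 cells. Antiviral effect read out as percent reduction of reverse transcriptase activity. ED50 and ED90 are the concentrations giving 50% and 90% inhibition of RT production. Values are averages of at least three determinations.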

Mus musculus [2] = experiment: Drug concentration in blood sample was analyzed by reversed phase HPLC 30 min (c90) after oral application of 120 mg/kg in a standardized formulation; type: functional; conditions: in the assay text read “90 min” for “30 min”
Outline: (§2)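 Female Balb/c mice with free access to food and water, dosed by gavage at 120 mg/kg. Compound dissolved in DMSO at 240 mg/mL, then diluted 1:20 with aqueous 20% hydroxypropyl-β-cyclodextrin, giving a suspension. Four mice per time point; heart blood taken at 30 and 90 min. Plasma deproteinated with acetonitrile and quantified by reversed-phase HPLC-UV against a plasma calibration curve.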

Mus musculus [3] = experiment: Drug concentration in blood sample was analyzed by reversed phase HPLC 30 min (c30) after oral application of 120 mg/kg in a standardized formulation; type: functional; outline: as §2
[4] = target: Human immunodeficiency virus type 1 protease (Human immunodeficiency virus 1) (UniProt Q72874); experiment: concentration of compound required to inhibit 90% of RT production in HIV-1/MN-infected MT-2 cells.; type: functional, cell-based; conditions: MT2; outline: as §1
[5] = system: Human immunodeficiency virus 1; experiment: Antiviral activity against HIV-1 protease inhibitor-resistant strain(Wild type) of the HI virus; type: functional
Outline: (§3)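 CEM-SS cells were infected with each HIV-1 strain (MOI 0.001-0.005) for 4 h at 37 °C, then washed and plated at 20 000 cells/well with serial 3-fold compound dilutions in triplicate at 37 °C, 5% CO2. Compound was kept at constant final concentration through cell splitting on day 4 and medium replacement on day 7. Supernatant RT activity was assayed on days 4, 7 and 10. Value is the lowest concentration giving total inhibition of replication until day 10, averaged over at least three determinations.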

[6] = system: Human immunodeficiency virus 1; experiment: Antiviral activity against HIV-1 protease inhibitor-resistant strain(saquinavir resistant) of the HI virus.(Mutant: G48V,L90M); type: functional; outline: as §3
[7] = system: Human immunodeficiency virus 1; experiment: Antiviral activity against HIV-1 protease inhibitor-resistant strain(indinavir resistant)of the HI virus(L10R,M46I,L63P,V82T,I84V); type: functional; outline: as §3
[8] = system: Human immunodeficiency virus 1; experiment: Antiviral activity against HIV-1 protease inhibitor-resistant strain(CGP 61755 resistant)of the HI virusMutant: K45I,A71Tmix,L76F,I84Vmix); type: functional; outline: as §3
[9] = system: Human immunodeficiency virus 1; experiment: Antiviral activity against HIV-1 protease inhibitor-resistant strain(CGP 61755 resistant)of the HI virus(Mutant: V32I,M46I,L63P,I84A); type: functional; outline: as §3
[10] = system: Human immunodeficiency virus 1; experiment: Antiviral activity against HIV-1 protease inhibitor-resistant strain(indinavir resistant) of the HI virus(L10R,M46I,L63P,V82T,I84V); type: functional; outline: as §3
[11] = system: Human immunodeficiency virus 1; experiment: Antiviral activity against HIV-1 protease inhibitor-resistant strain(CGP 61755 resistant) of the HI virus(Mutant: V32I,M46I,L63P,I84A); type: functional; outline: as §3
[12] = system: Human immunodeficiency virus 1; experiment: Antiviral activity against HIV-1 protease inhibitor-resistant strain(CGP 61755 resistant) of the HI virusMutant: K45I,A71Tmix,L76F,I84Vmix); type: functional; outline: as §3

Row | Compound | ED50 [1] [nM] | c90 (Mus musculus [2]) [µM] | c30 (Mus musculus [3]) [µM] | ED90 [4] [nM] | ED [5] [µM] | ED [6] [µM] | ED [7] [µM] | ED [8] [µM] | ED [9] [µM] | ED [10] [µM] | ED [11] [µM] | ED [12] [µM]
1 | CCN(CC)c1ccc(CN(C[C@H](O)[C@H](Cc2ccccc2)NC(=O)[C@@H](NC(=O)OC)C(C)(C)C)NC(=O)[C@@H](NC(=O)OC)C(C)(C)C)cc1 | 1.6 | 7.6 | 11.8 | 10 | – | – | – | – | – | – | – | –
2 | CCOC(=O)N[C@H](C(=O)N[C@@H](Cc1ccccc1)[C@@H](O)CN(CC1CCCCC1)NC(=O)[C@@H](NC(=O)OCC)C(C)C)C(C)C | 55 | 7.8 | 6.7 | 1000 | – | – | – | – | – | – | – | –
3 | COC(=O)N[C@H](C(=O)N[C@@H](Cc1ccccc1)[C@@H](O)CN(Cc1ccc(-c2ccccc2)cc1)NC(=O)[C@@H](NC(=O)OC)C(C)(C)C)C(C)C | 1.5 | 5.4 | 6.3 | 3 | – | – | – | – | – | – | – | –
4 | COC(=O)N[C@H](C(=O)N[C@@H](Cc1ccccc1)[C@@H](O)CN(Cc1ccc(-c2ccccc2)cc1)NC(=O)[C@@H](NC(=O)OC)C(C)(C)C)C(C)(C)C | 0.7 | 4.9 | 5.5 | 3 | 0.01 | 0.01 | 0.1 | 0.3 | 0.9 | – | – | –
5 | COC(=O)N[C@H](C(=O)N[C@@H](Cc1ccccc1)[C@@H](O)CN(Cc1ccc(-c2cncs2)cc1)NC(=O)[C@@H](NC(=O)OC)C(C)C)C(C)C | 5.6 | 0.1 | 1.8 | 30 | – | – | – | – | – | – | – | –
6 | COC(=O)N[C@H](C(=O)NN(Cc1ccc(-c2ccccn2)cc1)C[C@H](O)[C@H](Cc1ccccc1)NC(=O)[C@@H](NC(=O)OC)C(C)(C)C)C(C)C | 2.6 | 13.3 | 15.3 | 10 | – | – | – | – | – | – | – | –
7 | COC(=O)N[C@H](C(=O)N[C@@H](Cc1ccccc1)[C@@H](O)CN(Cc1ccc(-c2cncs2)cc1)NC(=O)[C@@H](NC(=O)OC)C(C)(C)C)C(C)C | 1.4 | 4.4 | 8.5 | 10 | – | – | – | – | – | – | – | –
8 | COC(=O)N[C@H](C(=O)NN(Cc1ccc(-c2cncs2)cc1)C[C@H](O)[C@H](Cc1ccccc1)NC(=O)[C@@H](NC(=O)OC)C(C)(C)C)C(C)C | 1.9 | 5.7 | 8.5 | 10 | – | – | – | – | – | – | – | –
9 | COC(=O)N[C@H](C(=O)N[C@@H](Cc1ccccc1)[C@@H](O)CN(Cc1ccc(-c2ccccn2)cc1)NC(=O)[C@@H](NC(=O)OC)C(C)C)C(C)C | 7.4 | 2.2 | 2.7 | 30 | – | – | – | – | – | – | – | –
10 | COC(=O)N[C@H](C(=O)N[C@@H](Cc1ccccc1)[C@@H](O)CN(Cc1ccc(-c2ccccn2)cc1)NC(=O)[C@@H](NC(=O)OC)C(C)(C)C)C(C)(C)C [ATAZANAVIR] | 1.4 | 31.8 | 21.8 | 3 | 0.01 | 0.004 | – | – | – | 0.03 | 0.3 | 0.3
11 | CCOC(=O)N[C@H](C(=O)NN(Cc1ccc(-c2ccccn2)cc1)C[C@H](O)[C@H](Cc1ccccc1)NC(=O)[C@@H](NC(=O)OC)C(C)C)C(C)C | 5.4 | 0.2 | 0.5 | 30 | – | – | – | – | – | – | – | –
12 | COC(=O)N[C@H](C(=O)N[C@@H](Cc1ccccc1)[C@@H](O)CN(Cc1ccc(-c2ccccc2)cc1)NC(=O)[C@@H](NC(=O)OC)C(C)C)C(C)C | 1.8 | 0.3 | <0.1 | 10 | – | – | – | – | – | – | – | –
13 | COC(=O)N[C@H](C(=O)N[C@@H](Cc1ccccc1)[C@@H](O)CN(CCC(C)C)NC(=O)[C@@H](NC(=O)OC)C(C)C)C(C)C | 2.7 | 0.4 | <0.2 | 30 | – | – | – | – | – | – | – | –
14 | CCOC(=O)N[C@H](C(=O)NN(Cc1ccc(-c2cncs2)cc1)C[C@H](O)[C@H](Cc1ccccc1)NC(=O)[C@@H](NC(=O)OC)C(C)(C)C)C(C)C | 1.2 | 1.4 | 1.4 | 3 | – | – | – | – | – | – | – | –
15 | COC(=O)N[C@H](C(=O)N[C@@H](Cc1ccccc1)[C@@H](O)CN(Cc1ccc(-c2nccs2)cc1)NC(=O)[C@@H](NC(=O)OC)C(C)(C)C)C(C)(C)C | 0.5 | 10.2 | 9.1 | 3 | 0.01 | 0.004 | – | – | – | 0.1 | – | 0.3
16 | COC(=O)N[C@H](C(=O)N[C@@H](Cc1ccccc1)[C@@H](O)CN(Cc1ccc(-c2cncs2)cc1)NC(=O)[C@@H](NC(=O)OC)C(C)(C)C)C(C)(C)C | 0.8 | 9.9 | 12.6 | 3 | – | – | – | – | – | – | – | –
17 | COC(=O)N[C@H](C(=O)N[C@@H](Cc1ccccc1)[C@@H](O)CN(Cc1ccc(-c2nnn(C(C)(C)C)n2)cc1)NC(=O)[C@@H](NC(=O)OC)C(C)(C)C)C(C)(C)C | 0.8 | 4.6 | 4.2 | 3 | – | – | – | – | – | – | – | –
18 | CCC(C)[C@H](NC(=O)OC)C(=O)N[C@@H](Cc1ccccc1)[C@@H](O)CN(Cc1ccc(-c2ccccn2)cc1)NC(=O)[C@@H](NC(=O)OC)C(C)C (stereo partly specified) | 2.8 | 0.3 | 0.4 | 10 | – | – | – | – | – | – | – | –
19 | COC(=O)N[C@H](C(=O)NN(Cc1ccc(-c2ccccc2)cc1)C[C@H](O)[C@H](Cc1ccccc1)NC(=O)[C@@H](NC(=O)OC)C(C)(C)C)C(C)C | 0.7 | 1.1 | 0.6 | 3 | – | – | – | – | – | – | – | –
20 | COC(=O)N[C@H](C(=O)N[C@@H](Cc1ccccc1)[C@@H](O)CN(Cc1ccc(-c2nccs2)cc1)NC(=O)[C@@H](NC(=O)OC)C(C)(C)C)C(C)C | 2.1 | 14.9 | 17.5 | 10 | – | – | – | – | – | – | – | –
21 | COC(=O)N[C@H](C(=O)N[C@@H](Cc1ccccc1)[C@@H](O)CN(Cc1ccc(-c2nnn(C)n2)cc1)NC(=O)[C@@H](NC(=O)OC)C(C)(C)C)C(C)(C)C | 0.8 | 14.7 | 20.3 | 10 | 0.01 | 0.01 | – | – | – | 0.1 | – | 0.9
22 | COC(=O)N[C@H](C(=O)N[C@@H](Cc1ccccc1)[C@@H](O)CN(Cc1ccc(-c2ccccn2)cc1)NC(=O)[C@@H](NC(=O)OC)C(C)(C)C)C(C)C | 2 | 12.7 | 13.8 | 10 | – | – | – | – | – | – | – | –
